Reference: ChEMBL document CHEMBL3407339, “A novel series of thiazolyl-pyrazoline derivatives: synthesis and evaluation of antifungal activity, cytotoxicity and genotoxicity” (Eur J Med Chem, 2015)
Converted amounts (≈) assume the structure as drawn.

How the values were obtained:
Nakaseomyces glabratus = assay: Antifungal activity against Candida glabrata clinical isolate after 48 hrs by broth microdilution assay; format: functional
How it was run: (§1)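 Broth microdilution of DMSO stocks serially diluted in sterile water (4 to 0.0039 mg/mL). Yeasts grown on SDA at 37 °C for 24 h, suspended in double-strength PDB at 10⁵ spores/mL. Incubated at 37 °C for 48 h, then sprayed with 0.5% aqueous TTC. MIC = lowest concentration inhibiting visible growth. Ketoconazole reference.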

Candida albicans = assay: Antifungal activity against Candida albicans ATCC 90028 after 48 hrs by broth microdilution assay; format: functional; settings: ATCC 90028, 48 h; how it was run: as §1
Candida tropicalis = assay: Antifungal activity against Candida tropicalis NRLL Y 12968 after 48 hrs by broth microdilution assay; format: functional; settings: NRLL Y 12968, 48 h; how it was run: as §1
Pichia kudriavzevii = assay: Antifungal activity against Candida krusei NRLL Y 7179 after 48 hrs by broth microdilution assay; format: functional; settings: NRLL Y 7179, 48 h; how it was run: as §1
[Candida] zeylanoides = Antifungal activity against Candida zeylanoides NRLL Y 1774 after 48 hrs by broth microdilution assay; format: functional; settings: Dujonia zeylanoides, NRLL Y 1774, 48 h; how it was run: as §1
Candida parapsilosis = assay: Antifungal activity against Candida parapsilosis NRLL Y 12696 after 48 hrs by broth microdilution assay; format: functional; settings: Lodderomyces parapsilosis, NRLL Y 12696, 48 h; how it was run: as §1
Aspergillus flavus = assay: Antifungal activity against Aspergillus flavus NRRL 980 after 72 hrs by broth microdilution assay; format: functional; settings: NRRL 980, 72 h
How it was run: (§2)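 Compounds dissolved in DMSO, diluted in sterile distilled water from 4 to 0.0039 mg/mL. Molds grown on PDA at 25 °C for 5 days, suspended in double-strength PDB at 10⁵ spores/mL. Incubated at 25 °C for 72 h; mycelial growth read under stereo microscope. MIC = lowest concentration inhibiting visible growth. Ketoconazole reference.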

Aspergillus niger = assay: Antifungal activity against Aspergillus niger ATCC 1094 after 72 hrs by broth microdilution assay; format: functional; settings: ATCC 1094, 72 h; how it was run: as §2
Aspergillus parasiticus = assay: Antifungal activity against Aspergillus parasiticus NRRL 465 after 72 hrs by broth microdilution assay; format: functional; settings: NRRL 465, 72 h; how it was run: as §2
Fusarium solani = assay: Antifungal activity against Fusarium solani NRRL 13414 after 72 hrs by broth microdilution assay; format: functional; settings: NRRL 13414, 72 h; how it was run: as §2
Salmonella typhimurium [1] = assay: Mutagenicity in Salmonella typhimurium TA98 at 0.156 mg/ml after 48 hrs by AMES MPF assay in presence of Sprague-Dawley rat liver microsomal S9 fraction relative to baseline; format: toxicity, organism-based; settings: salmonella enterica subsp. enterica serovar typhimurium
How it was run: (§3)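 Ames MPF fluctuation test with TA98/TA100. Overnight cultures (37 °C, 14–16 h) mixed with exposure medium; ±Aroclor-1254-induced rat liver S9 (final 4.5% v/v). Compounds in DMSO, 0.156–5 mg/mL. 90 min exposure at 37 °C, then indicator medium; 48 wells per concentration, 48 h at 37 °C, in triplicate. Yellow wells counted; fold induction over baseline (mean + 1 SD of zero-dose control).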

Salmonella typhimurium [2] = assay: Mutagenicity in Salmonella typhimurium TA98 at 0.3125 mg/ml after 48 hrs by AMES MPF assay in presence of Sprague-Dawley rat liver microsomal S9 fraction relative to baseline; format: toxicity, organism-based; settings: salmonella enterica subsp. enterica serovar typhimurium; how it was run: as §3
Salmonella typhimurium [3] = assay: Mutagenicity in Salmonella typhimurium TA98 at 0.625 mg/ml after 48 hrs by AMES MPF assay in presence of Sprague-Dawley rat liver microsomal S9 fraction relative to baseline; format: toxicity, organism-based; settings: salmonella enterica subsp. enterica serovar typhimurium; how it was run: as §3
Salmonella typhimurium [4] = assay: Mutagenicity in Salmonella typhimurium TA98 at 1.25 mg/ml after 48 hrs by AMES MPF assay in presence of Sprague-Dawley rat liver microsomal S9 fraction relative to baseline; format: toxicity, organism-based; settings: salmonella enterica subsp. enterica serovar typhimurium; how it was run: as §3
Salmonella typhimurium [5] = assay: Mutagenicity in Salmonella typhimurium TA98 at 2.5 mg/ml after 48 hrs by AMES MPF assay in presence of Sprague-Dawley rat liver microsomal S9 fraction relative to baseline; format: toxicity, organism-based; settings: salmonella enterica subsp. enterica serovar typhimurium; how it was run: as §3
Salmonella typhimurium [6] = assay: Mutagenicity in Salmonella typhimurium TA98 at 5 mg/ml after 48 hrs by AMES MPF assay in presence of Sprague-Dawley rat liver microsomal S9 fraction relative to baseline; format: toxicity, organism-based; settings: salmonella enterica subsp. enterica serovar typhimurium; how it was run: as §3
Salmonella typhimurium [7] = assay: Mutagenicity in Salmonella typhimurium TA98 at 0.156 mg/ml after 48 hrs by AMES MPF assay in absence of Sprague-Dawley rat liver microsomal S9 fraction relative to baseline; format: toxicity, organism-based; settings: salmonella enterica subsp. enterica serovar typhimurium; how it was run: as §3
Salmonella typhimurium [8] = assay: Mutagenicity in Salmonella typhimurium TA98 at 0.3125 mg/ml after 48 hrs by AMES MPF assay in absence of Sprague-Dawley rat liver microsomal S9 fraction relative to baseline; format: toxicity, organism-based; settings: salmonella enterica subsp. enterica serovar typhimurium; how it was run: as §3
Salmonella typhimurium [9] = assay: Mutagenicity in Salmonella typhimurium TA98 at 0.625 mg/ml after 48 hrs by AMES MPF assay in absence of Sprague-Dawley rat liver microsomal S9 fraction relative to baseline; format: toxicity, organism-based; settings: salmonella enterica subsp. enterica serovar typhimurium; how it was run: as §3
Salmonella typhimurium [10] = assay: Mutagenicity in Salmonella typhimurium TA98 at 1.25 mg/ml after 48 hrs by AMES MPF assay in absence of Sprague-Dawley rat liver microsomal S9 fraction relative to baseline; format: toxicity, organism-based; settings: salmonella enterica subsp. enterica serovar typhimurium; how it was run: as §3
Salmonella typhimurium [11] = assay: Mutagenicity in Salmonella typhimurium TA98 at 2.5 mg/ml after 48 hrs by AMES MPF assay in absence of Sprague-Dawley rat liver microsomal S9 fraction relative to baseline; format: toxicity, organism-based; settings: salmonella enterica subsp. enterica serovar typhimurium; how it was run: as §3
Salmonella typhimurium [12] = assay: Mutagenicity in Salmonella typhimurium TA98 at 5 mg/ml after 48 hrs by AMES MPF assay in absence of Sprague-Dawley rat liver microsomal S9 fraction relative to baseline; format: toxicity, organism-based; settings: salmonella enterica subsp. enterica serovar typhimurium; how it was run: as §3
Salmonella typhimurium [13] = assay: Mutagenicity in Salmonella typhimurium TA100 at 0.156 mg/ml after 48 hrs by AMES MPF assay in presence of Sprague-Dawley rat liver microsomal S9 fraction relative to baseline; format: toxicity, organism-based; settings: salmonella enterica subsp. enterica serovar typhimurium; how it was run: as §3
Salmonella typhimurium [14] = assay: Mutagenicity in Salmonella typhimurium TA100 at 0.3125 mg/ml after 48 hrs by AMES MPF assay in presence of Sprague-Dawley rat liver microsomal S9 fraction relative to baseline; format: toxicity, organism-based; settings: salmonella enterica subsp. enterica serovar typhimurium; how it was run: as §3
Salmonella typhimurium [15] = assay: Mutagenicity in Salmonella typhimurium TA100 at 0.625 mg/ml after 48 hrs by AMES MPF assay in presence of Sprague-Dawley rat liver microsomal S9 fraction relative to baseline; format: toxicity, organism-based; settings: salmonella enterica subsp. enterica serovar typhimurium; how it was run: as §3
Salmonella typhimurium [16] = assay: Mutagenicity in Salmonella typhimurium TA100 at 1.25 mg/ml after 48 hrs by AMES MPF assay in presence of Sprague-Dawley rat liver microsomal S9 fraction relative to baseline; format: toxicity, organism-based; settings: salmonella enterica subsp. enterica serovar typhimurium; how it was run: as §3
Salmonella typhimurium [17] = assay: Mutagenicity in Salmonella typhimurium TA100 at 2.5 mg/ml after 48 hrs by AMES MPF assay in presence of Sprague-Dawley rat liver microsomal S9 fraction relative to baseline; format: toxicity, organism-based; settings: salmonella enterica subsp. enterica serovar typhimurium; how it was run: as §3
Salmonella typhimurium [18] = assay: Mutagenicity in Salmonella typhimurium TA100 at 5 mg/ml after 48 hrs by AMES MPF assay in presence of Sprague-Dawley rat liver microsomal S9 fraction relative to baseline; format: toxicity, organism-based; settings: salmonella enterica subsp. enterica serovar typhimurium; how it was run: as §3
Salmonella typhimurium [19] = assay: Mutagenicity in Salmonella typhimurium TA100 at 0.156 mg/ml after 48 hrs by AMES MPF assay in absence of Sprague-Dawley rat liver microsomal S9 fraction relative to baseline; format: toxicity, organism-based; settings: salmonella enterica subsp. enterica serovar typhimurium; how it was run: as §3
Salmonella typhimurium [20] = assay: Mutagenicity in Salmonella typhimurium TA100 at 0.3125 mg/ml after 48 hrs by AMES MPF assay in absence of Sprague-Dawley rat liver microsomal S9 fraction relative to baseline; format: toxicity, organism-based; settings: salmonella enterica subsp. enterica serovar typhimurium; how it was run: as §3
Salmonella typhimurium [21] = assay: Mutagenicity in Salmonella typhimurium TA100 at 0.625 mg/ml after 48 hrs by AMES MPF assay in absence of Sprague-Dawley rat liver microsomal S9 fraction relative to baseline; format: toxicity, organism-based; settings: salmonella enterica subsp. enterica serovar typhimurium; how it was run: as §3
Salmonella typhimurium [22] = assay: Mutagenicity in Salmonella typhimurium TA100 at 1.25 mg/ml after 48 hrs by AMES MPF assay in absence of Sprague-Dawley rat liver microsomal S9 fraction relative to baseline; format: toxicity, organism-based; settings: salmonella enterica subsp. enterica serovar typhimurium; how it was run: as §3
Salmonella typhimurium [23] = assay: Mutagenicity in Salmonella typhimurium TA100 at 2.5 mg/ml after 48 hrs by AMES MPF assay in absence of Sprague-Dawley rat liver microsomal S9 fraction relative to baseline; format: toxicity, organism-based; settings: salmonella enterica subsp. enterica serovar typhimurium; how it was run: as §3
Salmonella typhimurium [24] = assay: Mutagenicity in Salmonella typhimurium TA100 at 5 mg/ml after 48 hrs by AMES MPF assay in absence of Sprague-Dawley rat liver microsomal S9 fraction relative to baseline; format: toxicity, organism-based; settings: salmonella enterica subsp. enterica serovar typhimurium; how it was run: as §3
A549 = assay: Antiproliferative activity against human A549 cells after 24 hrs by XTT assay; format: functional, cell-based; settings: A549, 24 h
How it was run: (§4)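 A549 cells in RPMI and NIH/3T3 cells in DMEM, each with fetal calf serum, antibiotics and 7.5% NaHCO₃, at 37 °C, 5% CO₂. Seeded at 20,000 cells/well, 24 h, then compounds added in medium at 500–3.9 doses (final DMSO <0.1%) for 24 h. XTT read after 3 h at 480 nm (ref 680 nm). IC₅₀ by non-linear regression; triplicates; cisplatin control.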

[25] = Cytotoxicity against mouse NIH/3T3 cells after 24 hrs by XTT assay; format: cell-based; settings: NIH3T3, 24 h; how it was run: as §4

Fc1ccc(C2CC(c3ccc(Cl)s3)=NN2c2nc(-c3ccc(Cl)cc3)cs2)cc1 (stereo unspecified)
MIC (Nakaseomyces glabratus): 125 µg/mL (≈ 263 µM)
MIC (Candida albicans): 250 µg/mL (≈ 527 µM)
MIC (Candida tropicalis): 250 µg/mL (≈ 527 µM)
MIC (Pichia kudriavzevii): 250 µg/mL (≈ 527 µM)
MIC ([Candida] zeylanoides): 250 µg/mL (≈ 527 µM)
MIC (Candida parapsilosis): 250 µg/mL (≈ 527 µM)
MIC (Aspergillus flavus): 125 µg/mL (≈ 263 µM)
MIC (Aspergillus niger): 250 µg/mL (≈ 527 µM)
MIC (Aspergillus parasiticus): 250 µg/mL (≈ 527 µM)
MIC (Fusarium solani): 250 µg/mL (≈ 527 µM)
fold change (FC) (Salmonella typhimurium [1]): 0.68
fold change (FC) (Salmonella typhimurium [2]): 0.81
fold change (FC) (Salmonella typhimurium [3]): 0.95
fold change (FC) (Salmonella typhimurium [4]): 0.81
fold change (FC) (Salmonella typhimurium [5]): 0.54
fold change (FC) (Salmonella typhimurium [6]): 0.81
fold change (FC) (Salmonella typhimurium [7]): 0
fold change (FC) (Salmonella typhimurium [8]): 0
fold change (FC) (Salmonella typhimurium [9]): 0
fold change (FC) (Salmonella typhimurium [10]): 0.67
fold change (FC) (Salmonella typhimurium [11]): 0.67
fold change (FC) (Salmonella typhimurium [12]): 1
fold change (FC) (Salmonella typhimurium [13]): 3.23
fold change (FC) (Salmonella typhimurium [14]): 3.92
fold change (FC) (Salmonella typhimurium [15]): 3.46
fold change (FC) (Salmonella typhimurium [16]): 3.69
fold change (FC) (Salmonella typhimurium [17]): 3
fold change (FC) (Salmonella typhimurium [18]): 3.92
fold change (FC) (Salmonella typhimurium [19]): 1.67
fold change (FC) (Salmonella typhimurium [20]): 0.67
fold change (FC) (Salmonella typhimurium [21]): 0.33
fold change (FC) (Salmonella typhimurium [22]): 0.33
fold change (FC) (Salmonella typhimurium [23]): 1
fold change (FC) (Salmonella typhimurium [24]): 0.33
IC50 (A549): 125 µg/mL (≈ 263 µM)
IC50 [25]: > 500 µg/mL
